According to ChEMBL document CHEMBL1944627, “[¹⁸F]GE-180: a novel fluorine-18 labelled PET tracer for imaging Translocator protein 18 kDa (TSPO)” (Bioorg Med Chem Lett, 2012):
pKi: −log10 of the molar value.

Tests used:
[1] = target: Translocator protein (Rattus norvegicus, UniProt P16257); experiment: Displacement of [3H]PK11195 from TSPO receptor in Wistar rat heart homogenate after 15 mins; assay type: tissue-based
[2] = Lipophilicity, log D of the compound at pH 7.4; assay type: physicochemical; conditions: buffer
[3] = test system: Brain; experiment: Biodistribution in Sprague-Dawley rat whole brain at 1 to 3 MBq, iv after 2 mins by gamma counting; assay type: ADME, organism-based; conditions: in vivo
Summary of the method: (§1)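 Tracer formulated in Dulbecco's PBS and given iv, about 1–3 MBq at 10 MBq/mL, under 4% isoflurane, to naive rats (n = 3). Animals were killed at set times after injection. Brain was dissected into regions including striatum and olfactory bulbs, and activity was counted by gamma counter. Values are % id/g, and regional ratios were taken between times or regions.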

[4] = test system: Rattus norvegicus; experiment: Biodistribution in Sprague-Dawley rat olfactory bulbs at 1 to 3 MBq, iv after 30 mins by gamma counting; assay type: ADME, organism-based, Olfactory bulb; conditions: in vivo, 0.5 h; summary of the method: as §1
[5] = Ratio of drug uptake in olfactory bulb to striatum in Sprague-Dawley rat at 1 to 3 MBq, iv after 30 mins by gamma counting; conditions: in vivo, 0.5 h
[6] = Ratio of drug uptake in striatum in Sprague-Dawley rat at 1 to 3 MBq, iv after 2 mins to drug uptake in striatum in Sprague-Dawley rat at 1 to 3 MBq, iv after 30 mins; conditions: in vivo
[7] = Metabolic stability in Sprague-Dawley rat brain assessed as compound remaining at 1 to 3 MBq, iv after 60 mins by HPLC analysis; assay type: ADME, organism-based; conditions: read-out: Stability
Summary of the method: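 Radiotracer was injected iv into rats. Brain and plasma were sampled at 10, 30 and 60 min post injection to follow metabolic fate. Brain radioactivity at 60 min is expressed as % parent tracer remaining.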

[8] = Metabolic stability in Sprague-Dawley rat brain assessed as compound remaining at 1 to 3 MBq, iv after 30 mins by HPLC analysis; assay type: ADME, organism-based; conditions: read-out: Stability

Translocator protein, sequence (P16257 whole entry, looked up): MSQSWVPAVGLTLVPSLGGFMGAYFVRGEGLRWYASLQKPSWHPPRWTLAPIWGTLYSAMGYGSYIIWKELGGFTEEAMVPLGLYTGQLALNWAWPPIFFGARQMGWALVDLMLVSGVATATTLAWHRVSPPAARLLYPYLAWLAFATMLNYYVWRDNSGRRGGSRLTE

pKi [1]	logD [2]	Drug uptake [3] [% ID/g]	Drug uptake [4] [% ID/g]	Ratio [5]	Ratio [6]	remaining at 1 h [7] [%]	remaining at 0.5 h [8] [%]	SMILES
6.30	1.7							CN(C)C(=O)C1CCCc2c1c1ccccc1n2CCF (racemic)
		0.28	0.21			100		CCC(C)N([11CH3])C(=O)c1cc2ccccc2c(-c2ccccc2Cl)n1 (stereo not drawn)
8.62	2.95							CCN(CC)C(=O)C1CCCc2c1c1c(OC)cccc1n2CCF (racemic)
8.40	2.2							CC(C)N(C)C(=O)C1CCCc2c1c1ccccc1n2CCF (racemic)
		0.45	0.46	2.09	1.77			CCCN(CC)C(=O)C1CCCc2c1c1ccccc1n2CC[18F] (stereo not drawn)
		0.39	0.25	2.5	3.5			CCCN(C)C(=O)C1CCCc2c1c1ccccc1n2CC[18F] (stereo not drawn)
9.15	2.13							CCCCCCN(CCCCCC)C(=O)C1CCCc2c1c1ccccc1n2CCF (racemic)
7.54	2.47							O=C(NCc1ccccc1)C1CCCc2c1c1ccccc1n2CCF (racemic)
9.15	2.98							CCCN(CCC)C(=O)C1CCCc2c1c1ccccc1n2CCF (racemic)
		0.55	0.34	3.4	4.7	81		CN(Cc1ccccc1)C(=O)C1CCCc2c1c1ccccc1n2CC[18F] (stereo not drawn)
		0.53	0.23					CCN(CC)C(=O)[C@@H]1CCCc2c1c1c(OC)cccc1n2CC[18F]
8.84	3.1							CN(Cc1ccccc1)C(=O)C1CCCc2c1c1cc(F)ccc1n2CCF (racemic)
		0.48	0.34	3.4	4.3	76		CCN(Cc1ccccc1)C(=O)C1CCCc2c1c1ccccc1n2CC[18F] (stereo not drawn)
		0.52	0.36			90		CCN(CC)C(=O)C1CCCc2c1c1c(OC)cccc1n2CC[18F] (racemic)
		0.49	0.4	2.2	2.39			CCCN(CCC)C(=O)C1CCCc2c1c1ccccc1n2CC[18F] (stereo not drawn)
9.17			0.17	1.42	2.16		95	CCN(CC)C(=O)C1Sc2ccccc2-c2c1c1ccccc1n2CCF (stereo not drawn)

pKi [1]	logD [2]	Drug uptake [3] [% ID/g]	Drug uptake [4] [% ID/g]	Ratio [5]	Ratio [6]	remaining at 1 h [7] [%]	remaining at 0.5 h [8] [%]	SMILES
8.89	2.42							CN(Cc1ccccc1)C(=O)C1CCCc2c1c1ccccc1n2CCF (racemic)
8.77	2.28							CC(C)N(C(=O)C1CCCc2c1c1ccccc1n2CCF)C(C)C (racemic)
8.08	2.72							CC(C)N(C)C(=O)C1CCCc2c1c1cc(F)ccc1n2CCF (racemic)
9.42								CCCN(CC)C(=O)C1CCCc2c1c1ccccc1n2CCF (racemic)
		0.48	0.25	2.78	5.11	43		CC(C)N(C(=O)C1CCCc2c1c1ccccc1n2CC[18F])C(C)C (stereo not drawn)
		0.53	0.35	3.18	4.54	74		CC(C)N(C)C(=O)C1CCCc2c1c1ccccc1n2CC[18F] (stereo not drawn)
8.72	2.71							CCN(CC)C(=O)C1CCCc2c1c1cc(OC)ccc1n2CCF (racemic)
8.66	1.99							CCCN(C)C(=O)C1CCCc2c1c1ccccc1n2CCF (racemic)
8.27	2.78							CCN(CC)C(=O)C1CCCc2c1c1ccccc1n2CCF (racemic)
		0.36	0.39	4.33	4			CCN(CC)C(=O)C1CCCc2c1c1ccc(OC)cc1n2CC[18F] (stereo not drawn)
8.26	2.41							CCN(CC)C(=O)C1CCCc2c1c1ccc(OC)cc1n2CCF (racemic)
		0.53	0.45			94		CCN(CC)C(=O)[C@H]1CCCc2c1c1c(OC)cccc1n2CC[18F]
		0.39	0.31	3.88	4.25	76		CCN(CC)C(=O)C1CCCc2c1c1cc(OC)ccc1n2CC[18F] (stereo not drawn)
9.14	2.84							CCN(Cc1ccccc1)C(=O)C1CCCc2c1c1ccccc1n2CCF (racemic)
		0.53	0.39	3.25	4.08	62		CCN(CC)C(=O)C1CCCc2c1c1ccccc1n2CC[18F] (stereo not drawn)

The next lines start with the compound.

SMILES	pKi [1]	logD [2]	Drug uptake [3] [% ID/g]	Drug uptake [4] [% ID/g]	Ratio [5]	Ratio [6]	remaining at 1 h [7] [%]	remaining at 0.5 h [8] [%]
O=C(C1CCCc2c1c1ccccc1n2CC[18F])N1CCCC1 (stereo not drawn)			0.34	0.12				
CCN(CC)C(=O)C1CCCc2c1c1ccc(F)cc1n2CCF (racemic)	8.98							
CCCCCCN(CCCCCC)C(=O)C1CCCc2c1c1ccccc1n2CC[18F] (stereo not drawn)			0.06	0.1	1.11	0.44		
O=C(C1CCCc2c1c1ccccc1n2CCF)N1CCOCC1 (racemic)	6.22	1.53						
CCOc1ccc2c(c1)c1c(n2CC[18F])CCCC1C(=O)N(CC)CC (stereo not drawn)			0.33	0.25	2.5	3		
CCOc1ccc2c(c1)c1c(n2CCF)CCCC1C(=O)N(CC)CC (racemic)	8.51	2.56						
O=C(C1CCCc2c1c1ccccc1n2CC[18F])N1CCCCC1 (stereo not drawn)			0.51	0.25			83	
O=C(C1CCCc2c1c1ccccc1n2CCF)N1CCCC1 (racemic)	6.30	2.18						
COc1ccc(OC)c(CN(C(=O)CF)c2ccccc2Oc2ccccc2)c1							91	
COc1ccc(OC)c(CN(C(=O)C[18F])c2ccccc2Oc2ccccc2)c1			0.74	0.49				
O=C(C1CCCc2c1c1ccccc1n2CCF)N1CCCCC1 (racemic)	7.74	2.53						
CCN(CC)C(=O)C1CCCc2c1c1cc(F)c(OC)cc1n2CC[18F] (stereo not drawn)			0.33	0.25	2.78	3		
CCN(CC)C(=O)C1CCCc2c1c1cc(F)ccc1n2CC[18F] (stereo not drawn)			0.56	0.41			84	
CCN(CC)C(=O)C1CCCc2c1c1ccc(F)cc1n2CC[18F] (stereo not drawn)			0.52	0.48	1.92	1.8		
CCN(CC)C(=O)C1CCCc2c1c1cc(F)ccc1n2CCF (racemic)	8.42	2.37						
CCN(CC)C(=O)C1CCCc2c1c1cc(OC)c(F)cc1n2CC[18F] (stereo not drawn)			0.29	0.21	3.5	4.17		
CCN(CC)C(=O)C1CCCc2c1c1cc(OC)c(F)cc1n2CCF (racemic)	8.82	2.38						
O=C(C1CCCc2c1c1ccccc1n2CC[18F])N1CCCCCC1 (stereo not drawn)			0.45	0.33	4.13	5.38	79	
O=C(C1CCCc2c1c1ccccc1n2CCF)N1CCCCCC1 (racemic)	8.36	2.35						
CCN(CC)C(=O)C1CCCc2c1c1c(OC)cc(OC)cc1n2CCF (racemic)	8.36	1.95						
CCN(CC)C(=O)C1CCCc2c1c1c(F)cccc1n2CC[18F] (stereo not drawn)			0.5	0.51			93	
CCN(CC)C(=O)C1CCCc2c1c1cc(F)c(OC)cc1n2CCF (racemic)	8.51	2.08						
CCN(CC)C(=O)C1CCCc2c1c1cc(O)ccc1n2CCF (racemic)	6.87	1.7						
